Source: ChEMBL document CHEMBL4052597, “Symmetrically Substituted Xanthone Amphiphiles Combat Gram-Positive Bacterial Resistance with Enhanced Membrane Selectivity” (J Med Chem, 2017)
Converted amounts (≈) assume the structure as drawn. The source made the active and inactive calls. No cut-off for these calls is given here. Peptide text beside a SMILES is read from it.

Key:
Staphylococcus aureus [1] = assay: Antibacterial activity against methicillin-resistant Staphylococcus aureus DM 21455 after 24 hrs by two fold dilution assay; format: functional; details: DM 21455, 24 h
Method in brief: (§1)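 CLSI broth macrodilution in cation-adjusted Mueller-Hinton broth. Compounds were dissolved in DMF and diluted in PBS to a 1000 µg/mL stock, then serially 2-fold diluted in CA-MHB. The inoculum came from colonies on 18-20 h TSA plates (direct colony suspension), adjusted to ~5×10^5 CFU/mL. Incubation was 24 h at 35 °C. MIC is the lowest concentration with no visible growth versus control. Biological replicates.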

Staphylococcus aureus [2] = assay: Antibacterial activity against Staphylococcus aureus DM 4001R after 24 hrs by two fold dilution assay; format: functional; method in brief: as §1
Staphylococcus aureus [3] = assay: Antibacterial activity against methicillin-resistant Staphylococcus aureus DM 9808R after 24 hrs by two fold dilution assay; format: functional; method in brief: as §1
Staphylococcus aureus [4] = assay: Antibacterial activity against Staphylococcus aureus ATCC 700699 infected in C57BL6 mouse cornea assessed as decrease in number of viable bacteria at 0.5% administered topically at 2 hrs interval for 4 times starting on day 1 post infection measured post last dose relative to control; format: functional, Mu50
Bacillus cereus = assay: Antibacterial activity against Bacillus cereus ATCC 11778 after 24 hrs by two fold dilution assay; format: functional; details: ATCC 11778, 24 h
Method in brief: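 Broth macro-dilution per CLSI in cation-adjusted Mueller-Hinton broth; compounds dissolved in DMF, diluted in PBS to 1000 µg/mL stock, then serial 2-fold dilutions in CA-MHB in tubes. Inoculum from 18-20 h TSA colonies (direct colony suspension), adjusted to about 5× 10^5 CFU/mL. MIC read after 24 h at 35 °C as lowest concentration with no visible growth; biological replicates.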

Staphylococcus aureus [5] = assay: Disruption of membrane in Staphylococcus aureus isolate DM4001R assessed as increase in ATP leakage at 4 times MIC after 1 hr by ATP bioluminescent assay relative to control; format: functional
Method in brief: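 S. aureus DM4001 grown to exponential phase, washed three times in 20 mM PBS (pH 7), resuspended to OD600 0.2. Compound added, suspensions held 1 hour at 37 °C, then centrifuged. Supernatant mixed with luciferase/luciferin enzyme mix; extracellular ATP quantified by luminescence. Replicated.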

Lipid bilayer [6] = assay: Induction of membrane damage in DOPE/DOPG large unilamellar vesicles assessed as calcein leakage at compound to lipid ratio of 1:16 after 1 hr by fluorescence assay relative to control
Method in brief: (§2)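 100 nm calcein-loaded LUVs made by film hydration; lipid content set by total phosphorus assay. DOPC/cholesterol (3:1, w/w) mimics mammalian and DOPE/DOPG (3:1, w/w) bacterial membranes. Compound in DMF added at lipid-to-compound ratio 16 (6.25 µM compound), final DMF limited to 0.5%. Fluorescence monitored at ex 490/em 520 nm for 1 hour; replicated.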

Lipid bilayer [7] = assay: Induction of membrane damage in DOPC/cholesterol large unilamellar vesicles assessed as calcein leakage at compound to lipid ratio of 1:16 after 1 hr by fluorescence assay relative to control; method in brief: as §2
Staphylococcus aureus [8] = assay: Disruption of cytoplasmic membrane in Staphylococcus aureus isolate DM4001R at 2 times MIC after 3000 secs by SYTOX green dye based fluorescence assay; format: functional
Method in brief: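 Clinical S. aureus isolate DM4001R incubated with SYTOX Green plus compound; membrane permeabilization read as increased fluorescence intensity. Measurements replicated.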

| Structure (SMILES) | MIC (Staphylococcus aureus [1]) [µg/mL] | MIC (Staphylococcus aureus [2]) [µg/mL] | MIC (Staphylococcus aureus [3]) [µg/mL] | Activity (Staphylococcus aureus [4]) [%] | MIC (Bacillus cereus) [µg/mL] | Activity (Staphylococcus aureus [5]) [%] | Activity (Lipid bilayer [6]) [%] | Activity (Lipid bilayer [7]) [%] | Activity (Staphylococcus aureus [8]) |
| --- | --- | --- | --- | --- | --- | --- | --- | --- | --- |
| CC[C@H](C)[C@H](NC(=O)CN)C(=O)NCC(=O)N[C@@H](CCCCN)C(=O)N[C@@H](Cc1ccccc1)C(=O)N[C@@H](CC(C)C)C(=O)N[C@@H](CCCCN)C(=O)N[C@@H](CCCCN)C(=O)N[C@@H](C)C(=O)N[C@@H](CCCCN)C(=O)N[C@@H](CCCCN)C(=O)N[C@@H](Cc1ccccc1)C(=O)NCC(=O)N[C@@H](CCCCN)C(=O)N[C@@H](C)C(=O)N[C@@H](Cc1ccccc1)C(=O)N[C@H](C(=O)N[C@@H](CCCCN)C(=O)N[C@H](C(=O)N[C@@H](CC(C)C)C(=O)N[C@@H](CCCCN)C(=O)N[C@@H](CCCCN)C(=O)O)[C@@H](C)CC)C(C)C (H-GIGKFLKKAKKFGKAFVKILKK-OH) | 12.5 (≈ 5.04 µM) | 12.5 (≈ 5.04 µM) | 25 (≈ 10.1 µM) | 93.3 | 12.5 (≈ 5.04 µM) |  |  |  |  |
| CC(C)=CCOc1cc(OCC(=O)N[C@@H](CCCNC(=N)N)C(N)=O)c2c(=O)c3c(OCC(=O)N[C@@H](CCCNC(=N)N)C(N)=O)cc(OCC=C(C)C)cc3oc2c1 | 6.25 (≈ 7.59 µM) | 12.5 (≈ 15.2 µM) | 6.25 (≈ 7.59 µM) |  | 12.5 (≈ 15.2 µM) |  |  |  |  |
| COC(=O)[C@H](CCCCN)NC(=O)COc1cc(OCC=C(C)C)cc2oc3cc(OCC=C(C)C)cc(OCC(=O)N[C@@H](CCCCN)C(=O)OC)c3c(=O)c12 | 6.25 (≈ 7.84 µM) | 12.5 (≈ 15.7 µM) | 12.5 (≈ 15.7 µM) |  | 6.25 (≈ 7.84 µM) | 106.7 | 48.2 | < 20 | Active |
| CCN(CC)CCCNC(=O)COc1cc(OCC=C(C)C)cc2oc3cc(OCC=C(C)C)cc(OCC(=O)NCCCN(CC)CC)c3c(=O)c12 | 6.25 (≈ 8.48 µM) | 6.25 (≈ 8.48 µM) | 12.5 (≈ 17 µM) |  | 25 (≈ 33.9 µM) |  |  |  |  |
| CC(C)=CCOc1cc(O)c2c(=O)c3c(O)cc(OCC=C(C)C)cc3oc2c1 | > 50 | > 50 | > 50 |  | > 50 |  |  |  |  |
| COC(=O)[C@H](CCCNC(=N)N)NC(=O)COc1cc(OCC(=O)N[C@@H](CCCNC(=N)N)C(=O)OC)c2c(=O)c3c(OCC(=O)N[C@@H](CCCNC(=N)N)C(=O)OC)cc(OCC=C(C)C)cc3oc2c1 | 50 (≈ 49.4 µM) | 50 (≈ 49.4 µM) | 50 (≈ 49.4 µM) |  | 50 (≈ 49.4 µM) |  |  |  |  |
| COC(=O)[C@H](CCCNC(=N)N)NC(=O)COc1cc(OC/C=C(\C)CCC=C(C)C)cc2oc3cc(OC/C=C(\C)CCC=C(C)C)cc(OCC(=O)N[C@@H](CCCNC(=N)N)C(=O)OC)c3c(=O)c12 | > 50 | 25 (≈ 25.3 µM) | 50 (≈ 50.5 µM) |  | > 50 |  |  |  |  |
| CC(C)=CCOc1cc(OCC(=O)NCCCN(C)C)c2c(=O)c3c(OCC(=O)NCCCN(C)C)cc(OCC=C(C)C)cc3oc2c1 | 6.25 (≈ 9.18 µM) | 6.25 (≈ 9.18 µM) | 12.5 (≈ 18.4 µM) |  | 12.5 (≈ 18.4 µM) |  |  |  |  |
